Experimental data as given in ChEMBL document CHEMBL4043285 (J Med Chem, 2018).

Experiments:
[1] = Inhibition of Aurk mouse L929sA cells transfected with human Fas assessed as reduction in cell growth after 24 hrs in presence of TNF by Hoechst 33342 staining-based microscopic assay
In short: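 L929sAhFAS cells exposed to compound; total cell number is counted after 24 h. IC50 is fitted from a dose–response curve of cell growth.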

[2] = Inhibition of Aurk mouse L929sA cells transfected with human Fas assessed as increase in nuclear area after 24 hrs in presence of TNF by Hoechst 33342 staining-based microscopic assay
In short: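 L929sAhFAS cells treated with compound; mean nuclear area is measured and fitted as a sigmoidal dose–response curve.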

[3] = molecular target: T1, Receptor-interacting serine/threonine-protein kinase 1 (Mus musculus) (UniProt Q60855); test: Inhibition of RIPK1 in mouse L929sA cells transfected with human Fas assessed as inhibition in TNF-induced necroptosis at 3 uM pretreated for 0.5 hrs followed by TNF and zVAD.fmk addition measured after 3 hrs by Hoechst 33342/propidium iodide staining-based assay relative to control; type: cell-based
T1 sequence (whole entry): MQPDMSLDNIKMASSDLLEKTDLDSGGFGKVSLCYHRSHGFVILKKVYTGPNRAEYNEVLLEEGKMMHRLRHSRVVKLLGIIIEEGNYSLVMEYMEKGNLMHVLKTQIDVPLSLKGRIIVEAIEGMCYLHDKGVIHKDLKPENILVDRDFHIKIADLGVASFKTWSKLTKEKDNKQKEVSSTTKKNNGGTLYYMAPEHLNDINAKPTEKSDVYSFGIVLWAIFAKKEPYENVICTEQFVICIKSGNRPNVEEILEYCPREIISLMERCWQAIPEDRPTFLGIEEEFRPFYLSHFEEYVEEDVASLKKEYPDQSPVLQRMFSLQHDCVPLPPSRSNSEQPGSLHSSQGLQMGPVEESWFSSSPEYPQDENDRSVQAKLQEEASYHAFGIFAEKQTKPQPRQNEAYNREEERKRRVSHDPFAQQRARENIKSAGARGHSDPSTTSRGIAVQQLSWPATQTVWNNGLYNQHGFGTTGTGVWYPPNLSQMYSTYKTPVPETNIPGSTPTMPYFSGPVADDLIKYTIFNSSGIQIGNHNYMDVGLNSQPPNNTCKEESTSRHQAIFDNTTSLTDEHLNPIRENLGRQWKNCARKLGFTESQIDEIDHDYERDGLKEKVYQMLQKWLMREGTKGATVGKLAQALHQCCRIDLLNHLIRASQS

[4] = molecular target: T1, Receptor-interacting serine/threonine-protein kinase 1 (Mus musculus); test: Inhibition of RIPK1 in mouse L929sA cells transfected with human Fas assessed as inhibition in TNF-induced necroptosis at 3 uM pretreated for 24 hrs followed by TNF and zVAD.fmk addition measured after 3 hrs by Hoechst 33342/propidium iodide staining-based assay relative to control; type: cell-based
Aurk (Aurora kinase) [5] = test: Inhibition of Aurk in mouse L929sA cells transfected with human Fas assessed as reduction in cell growth at 3 uM after 24 hrs in presence of TNF by Hoechst 33342 staining-based microscopic assay relative to control
Aurk (Aurora kinase) [6] = test: Inhibition of Aurk in mouse L929sA cells transfected with human Fas assessed as increase in nuclear area at 3 uM after 24 hrs in presence of TNF by Hoechst 33342 staining-based microscopic assay relative to control; type: cell-based

SMILES | IC50 [2] | inhibition at 24 h, 3 µM (Aurk (Aurora kinase) [6]) | IC50 [1] | inhibition [3] | inhibition [4] | inhibition at 24 h, 3 µM (Aurk (Aurora kinase) [5])
Cc1cc(Nc2nc(Nc3ccc(NC(=O)C4CCCCC4)cc3)nc(N3CCCCC3)n2)n[nH]1 | > 3000 nM | < 50% | > 3000 nM | < 50% | < 50% | < 50%
Cc1[nH]nc(Nc2nc(Sc3ccc(NC(=O)C4CCCCC4)cc3)nc(N3CCOCC3)n2)c1C | > 3000 nM | < 50% | > 3000 nM | < 50% | < 50% | < 50%
Cc1[nH]nc(Nc2cc(N3CCOCC3)nc(Nc3ccc(NC(=O)C4CCCCC4)cc3)n2)c1C | > 3000 nM | < 50% | > 3000 nM | < 50% | < 50% | < 50%
Cc1cc(Nc2nc(Sc3ccc(NC(=O)C4CC4)cc3)nc(N3CCOCC3)n2)n[nH]1 | > 3000 nM | < 50% | > 3000 nM |  |  | < 50%
Cc1cc(Nc2nc(Nc3ccc(NC(=O)C4CC4)cc3)nc(N3CCOCC3)n2)n[nH]1 | > 3000 nM | < 50% | > 3000 nM |  |  | < 50%
Cc1[nH]nc(Nc2cc(N3CCN(C)CC3)nc(Nc3ccc(NC(=O)C4CCCCC4)cc3)n2)c1C | > 3000 nM | < 50% | > 3000 nM | < 50% | < 50% | < 50%
Cc1[nH]nc(Nc2nc(Nc3ccc(NC(=O)C4CC4)cc3)nc(N3CCN(C)CC3)n2)c1C | > 3000 nM | < 50% | > 3000 nM | < 50% | < 50% | < 50%
Cc1[nH]nc(Nc2cc(N3CCN(C)CC3)nc(Sc3ccc(NC(=O)C4CCCCC4)cc3)n2)c1C | > 3000 nM | < 50% | > 3000 nM | < 50% | < 50% | < 50%
Cc1[nH]nc(Nc2nc(Sc3ccc(NC(=O)C4CCCCC4)cc3)nc(N3CCCCC3)n2)c1C | > 3000 nM | < 50% | > 3000 nM | < 50% | < 50% | < 50%
Cc1cc(Nc2cc(N3CCCCC3)nc(Nc3ccc(NC(=O)C4CCCCC4)cc3)n2)n[nH]1 | > 3000 nM | < 50% | > 3000 nM | < 50% |  | < 50%
Cc1cc(Nc2nc(Sc3ccc(NC(=O)C4CC4)cc3)nc(N3CCCCC3)n2)n[nH]1 | > 3000 nM | < 50% | > 3000 nM | < 50% | < 50% | < 50%
Cc1[nH]nc(Nc2cc(N3CCOCC3)nc(Sc3ccc(NC(=O)C4CCCCC4)cc3)n2)c1C | > 3000 nM | < 50% | > 3000 nM | < 50% | < 50% | < 50%
Cc1[nH]nc(Nc2cc(N3CCCCC3)nc(Nc3ccc(NC(=O)C4CCCCC4)cc3)n2)c1C | > 3000 nM | < 50% | > 3000 nM | < 50% | < 50% | < 50%
Cc1cc(Nc2cc(N3CCN(C)CC3)nc(Nc3ccc(NC(=O)C4CCCCC4)cc3)n2)n[nH]1 | > 3000 nM | < 50% | > 3000 nM |  |  | < 50%
Cc1cc(Nc2nc(Sc3ccc(NC(=O)C4CCCCC4)cc3)nc(N3CCOCC3)n2)n[nH]1 | > 3000 nM | < 50% | 2170 nM | < 50% |  | 

Further lines, with some results ahead:

IC50 [2] | inhibition at 24 h, 3 µM (Aurk (Aurora kinase) [6]) | SMILES | IC50 [1] | inhibition [3] | inhibition [4] | inhibition at 24 h, 3 µM (Aurk (Aurora kinase) [5])
> 3000 nM | < 50% | Cc1[nH]nc(Nc2nc(Nc3ccc(NC(=O)C4CCCCC4)cc3)nc(N3CCOCC3)n2)c1C | > 3000 nM | < 50% | < 50% | < 50%
> 3000 nM | < 50% | Cc1cc(Nc2cc(N3CCCCC3)nc(Sc3ccc(NC(=O)C4CCCCC4)cc3)n2)n[nH]1 | 813 nM |  |  | 
> 3000 nM | < 50% | Cc1[nH]nc(Nc2cc(N3CCOCC3)nc(Nc3ccc(NC(=O)C4CC4)cc3)n2)c1C | > 3000 nM | < 50% | < 50% | < 50%
1040 nM |  | Cc1cc(Nc2cc(N3CCOCC3)nc(Sc3ccc(NC(=O)C4CC4)cc3)n2)n[nH]1 | 1000 nM |  |  | 
> 3000 nM | < 50% | Cc1[nH]nc(Nc2cc(N3CCN(C)CC3)nc(Nc3ccc(NC(=O)C4CC4)cc3)n2)c1C | > 3000 nM | < 50% | < 50% | < 50%
> 3000 nM | < 50% | Cc1[nH]nc(Nc2nc(Nc3ccc(NC(=O)C4CCCCC4)cc3)nc(N3CCN(C)CC3)n2)c1C | > 3000 nM | < 50% | < 50% | < 50%
800 nM |  | Cc1cc(Nc2nc(Sc3ccc(NC(=O)C4CC4)cc3)nc(N3CCN(C)CC3)n2)n[nH]1 | 440 nM | < 50% |  | 
> 3000 nM | < 50% | Cc1cc(Nc2nc(Nc3ccc(NC(=O)C4CC4)cc3)nc(N3CCN(C)CC3)n2)n[nH]1 | > 3000 nM | < 50% | < 50% | < 50%
> 3000 nM | < 50% | Cc1[nH]nc(Nc2nc(Sc3ccc(NC(=O)C4CCCCC4)cc3)nc(N3CCN(C)CC3)n2)c1C | > 3000 nM | < 50% | < 50% | < 50%
> 3000 nM | < 50% | CCN1CCN(c2cc(Nc3n[nH]c(C)c3C)nc(Sc3ccc(NC(=O)C4CC4)cc3)n2)CC1 | > 3000 nM | < 50% | < 50% | < 50%
> 3000 nM | < 50% | Cc1cc(Nc2cc(N3CCN(C)CC3)nc(Sc3ccc(NC(=O)C4CCCCC4)cc3)n2)n[nH]1 | < 600 nM | < 50% | < 50% | 
> 3000 nM | < 50% | Cc1cc(Nc2cc(N3CCOCC3)nc(Nc3ccc(NC(=O)C4CCCCC4)cc3)n2)n[nH]1 | 2250 nM |  |  | 
> 3000 nM | < 50% | Cc1cc(Nc2nc(Sc3ccc(NC(=O)C4CCCCC4)cc3)nc(N3CCCCC3)n2)n[nH]1 | > 3000 nM | < 50% | < 50% | < 50%
> 3000 nM | < 50% | Cc1cc(Nc2nc(Nc3ccc(NC(=O)C4CCCCC4)cc3)nc(N3CCOCC3)n2)n[nH]1 | 2300 nM | < 50% | < 50% | 
> 3000 nM | < 50% | Cc1[nH]nc(Nc2cc(N3CCCCC3)nc(Sc3ccc(NC(=O)C4CCCCC4)cc3)n2)c1C | > 3000 nM | < 50% | < 50% | < 50%
> 3000 nM | < 50% | Cc1[nH]nc(Nc2nc(Sc3ccc(NC(=O)C4CC4)cc3)nc(N3CCN(C)CC3)n2)c1C | > 3000 nM | < 50% | < 50% | < 50%
> 3000 nM | < 50% | Cc1[nH]nc(Nc2nc(Nc3ccc(NC(=O)C4CC4)cc3)nc(N3CCOCC3)n2)c1C | > 3000 nM | < 50% | < 50% | < 50%
> 3000 nM | < 50% | Cc1[nH]nc(Nc2cc(N3CCCCC3)nc(Nc3ccc(NC(=O)C4CC4)cc3)n2)c1C | > 3000 nM | < 50% | < 50% | < 50%
< 600 nM |  | Cc1cc(Nc2cc(N3CCOCC3)nc(Sc3ccc(NC(=O)C4CCCCC4)cc3)n2)n[nH]1 | 214 nM |  |  | 
1000 nM |  | Cc1cc(Nc2cc(N3CCCCC3)nc(Sc3ccc(NC(=O)C4CC4)cc3)n2)n[nH]1 | 1320 nM |  |  | 
